Laboratory results reported in ChEMBL document CHEMBL1938337, “Discovery of novel, potent, and selective inhibitors of 3-phosphoinositide-dependent kinase (PDK1)” (J Med Chem, 2011).

How the values were obtained:
[1] = molecular target: Casein kinase I isoform alpha (Homo sapiens) (UniProt P48729); experiment: Inhibition of CSNK1A1 at 1 uM
[2] = molecular target: High affinity nerve growth factor receptor (Homo sapiens, UniProt P04629); experiment: Inhibition of NTRK1 at 1 uM
[3] = molecular target: T1, Serine/threonine-protein kinase TAO2 (Homo sapiens) (UniProt Q9UL54); experiment: Inhibition of TAOK2 at 1 uM
T1 sequence (whole entry): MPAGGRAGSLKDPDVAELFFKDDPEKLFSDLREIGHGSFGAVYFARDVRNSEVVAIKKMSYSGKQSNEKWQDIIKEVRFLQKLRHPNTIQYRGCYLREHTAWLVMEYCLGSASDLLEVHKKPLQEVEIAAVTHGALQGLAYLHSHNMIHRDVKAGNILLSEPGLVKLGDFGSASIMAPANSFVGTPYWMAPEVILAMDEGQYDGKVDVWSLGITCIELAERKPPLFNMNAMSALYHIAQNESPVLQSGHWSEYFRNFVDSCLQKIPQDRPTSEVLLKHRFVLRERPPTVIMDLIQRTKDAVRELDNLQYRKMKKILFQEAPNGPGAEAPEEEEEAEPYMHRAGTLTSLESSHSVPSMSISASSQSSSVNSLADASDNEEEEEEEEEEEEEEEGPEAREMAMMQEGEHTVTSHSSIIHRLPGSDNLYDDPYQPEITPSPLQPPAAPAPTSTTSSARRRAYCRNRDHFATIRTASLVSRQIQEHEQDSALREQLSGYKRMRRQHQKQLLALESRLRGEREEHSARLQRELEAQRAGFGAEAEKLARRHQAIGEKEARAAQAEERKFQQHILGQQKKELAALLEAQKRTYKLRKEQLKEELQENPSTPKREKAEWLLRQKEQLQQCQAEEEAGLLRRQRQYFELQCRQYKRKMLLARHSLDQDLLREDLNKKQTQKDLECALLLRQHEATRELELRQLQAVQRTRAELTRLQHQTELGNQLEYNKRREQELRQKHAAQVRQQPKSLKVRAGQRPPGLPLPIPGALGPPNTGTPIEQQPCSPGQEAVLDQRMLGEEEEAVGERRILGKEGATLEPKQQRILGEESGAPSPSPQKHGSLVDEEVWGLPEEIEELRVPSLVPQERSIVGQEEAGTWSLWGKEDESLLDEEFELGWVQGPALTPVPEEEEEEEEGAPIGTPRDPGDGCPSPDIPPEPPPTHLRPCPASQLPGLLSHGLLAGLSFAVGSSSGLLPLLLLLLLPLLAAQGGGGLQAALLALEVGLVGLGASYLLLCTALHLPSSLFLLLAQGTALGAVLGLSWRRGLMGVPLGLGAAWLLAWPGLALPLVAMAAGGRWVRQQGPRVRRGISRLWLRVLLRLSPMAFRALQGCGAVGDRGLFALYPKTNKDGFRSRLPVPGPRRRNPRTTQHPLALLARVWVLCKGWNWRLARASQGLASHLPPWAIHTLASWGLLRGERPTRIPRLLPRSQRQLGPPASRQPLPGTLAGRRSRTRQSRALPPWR

[4] = molecular target: Proto-oncogene tyrosine-protein kinase Src (Homo sapiens) (UniProt P12931); experiment: Inhibition of SRC at 1 uM
[5] = Clearance in human liver microsomes; type: ADME, Microsome; settings: read-out: CLH
[6] = molecular target: Tyrosine-protein kinase Lck (Homo sapiens) (UniProt P06239); experiment: Inhibition of LCK at 1 uM
[7] = molecular target: Hepatocyte growth factor receptor (Homo sapiens) (UniProt P08581); experiment: Inhibition of MET at 1 uM
[8] = molecular target: Mitogen-activated protein kinase 1 (Homo sapiens) (UniProt P28482); experiment: Inhibition of MAPK1 at 1 uM
[9] = molecular target: Ephrin type-A receptor 2 (Homo sapiens) (UniProt P29317); experiment: Inhibition of EPHA2 at 1 uM
[10] = molecular target: T2, Tyrosine-protein kinase JAK3 (Homo sapiens) (UniProt P52333); experiment: Inhibition of JAK3 at 1 uM
T2 sequence (whole entry): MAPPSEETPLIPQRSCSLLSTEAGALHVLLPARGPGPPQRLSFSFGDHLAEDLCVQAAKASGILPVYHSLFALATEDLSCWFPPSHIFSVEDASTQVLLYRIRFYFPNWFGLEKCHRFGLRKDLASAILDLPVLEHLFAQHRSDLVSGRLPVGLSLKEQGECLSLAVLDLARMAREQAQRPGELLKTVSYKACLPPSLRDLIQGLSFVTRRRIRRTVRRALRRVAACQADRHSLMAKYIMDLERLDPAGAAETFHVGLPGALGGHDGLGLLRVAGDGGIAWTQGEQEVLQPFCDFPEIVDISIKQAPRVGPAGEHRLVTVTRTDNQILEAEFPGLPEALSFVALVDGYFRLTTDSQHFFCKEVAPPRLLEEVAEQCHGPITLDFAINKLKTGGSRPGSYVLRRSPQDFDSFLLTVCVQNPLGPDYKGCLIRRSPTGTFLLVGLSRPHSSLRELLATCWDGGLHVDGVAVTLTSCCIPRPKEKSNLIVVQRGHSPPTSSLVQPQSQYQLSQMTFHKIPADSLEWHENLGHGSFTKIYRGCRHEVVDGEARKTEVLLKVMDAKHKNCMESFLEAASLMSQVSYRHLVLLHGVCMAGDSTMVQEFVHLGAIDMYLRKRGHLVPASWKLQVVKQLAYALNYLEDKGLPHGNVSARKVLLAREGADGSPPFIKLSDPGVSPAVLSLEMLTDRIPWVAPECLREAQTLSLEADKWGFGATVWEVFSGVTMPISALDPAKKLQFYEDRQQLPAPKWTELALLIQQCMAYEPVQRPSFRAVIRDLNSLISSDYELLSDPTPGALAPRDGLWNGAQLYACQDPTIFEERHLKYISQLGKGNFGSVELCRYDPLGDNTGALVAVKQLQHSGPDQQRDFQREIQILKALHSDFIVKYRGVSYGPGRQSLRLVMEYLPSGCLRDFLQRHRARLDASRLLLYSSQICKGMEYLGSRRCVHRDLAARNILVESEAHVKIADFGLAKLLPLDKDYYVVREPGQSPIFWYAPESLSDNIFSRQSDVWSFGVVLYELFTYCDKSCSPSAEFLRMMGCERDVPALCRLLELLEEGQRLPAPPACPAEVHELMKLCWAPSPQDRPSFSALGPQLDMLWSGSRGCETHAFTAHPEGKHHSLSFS

[11] = Inhibition of recombinant GST-tagged P70S6K using 5FAM-KRSRTRTDSYSAGQ-COOH as substrate by fluorescence based assay
Outline: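 GST-tagged P70S6K (a.a. 1-421) at 5 nM, 50 μM ATP, 5 μM 5FAM-peptide. Product separated from substrate by charge (electrophoretic mobility shift, −2500/−500 V). Duplicates, nonlinear regression fit.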

[12] = molecular target: Insulin receptor (Homo sapiens) (UniProt P06213); experiment: Inhibition of INSR at 1 uM
Sequence of Insulin receptor (Homo sapiens) (P06213 28-758 limits assumed): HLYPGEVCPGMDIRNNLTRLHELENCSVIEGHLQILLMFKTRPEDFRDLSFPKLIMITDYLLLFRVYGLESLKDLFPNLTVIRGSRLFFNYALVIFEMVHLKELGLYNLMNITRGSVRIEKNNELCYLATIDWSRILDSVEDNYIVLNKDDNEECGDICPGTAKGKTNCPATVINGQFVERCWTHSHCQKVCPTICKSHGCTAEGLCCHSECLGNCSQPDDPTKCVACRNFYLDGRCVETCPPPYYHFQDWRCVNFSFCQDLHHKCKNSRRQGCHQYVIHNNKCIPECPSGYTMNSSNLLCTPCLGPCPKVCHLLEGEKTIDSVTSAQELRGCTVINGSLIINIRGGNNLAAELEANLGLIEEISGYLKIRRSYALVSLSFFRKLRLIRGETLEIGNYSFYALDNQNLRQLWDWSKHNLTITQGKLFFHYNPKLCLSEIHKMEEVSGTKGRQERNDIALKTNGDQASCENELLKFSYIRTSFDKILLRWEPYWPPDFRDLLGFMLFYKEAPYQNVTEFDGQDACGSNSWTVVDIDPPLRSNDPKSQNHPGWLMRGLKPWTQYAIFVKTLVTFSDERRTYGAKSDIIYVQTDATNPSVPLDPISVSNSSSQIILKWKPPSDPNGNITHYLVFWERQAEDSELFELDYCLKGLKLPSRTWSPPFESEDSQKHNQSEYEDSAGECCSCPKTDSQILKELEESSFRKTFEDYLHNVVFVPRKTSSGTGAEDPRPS
Sequence of Insulin receptor (Homo sapiens) (P06213 763-1382 limits assumed): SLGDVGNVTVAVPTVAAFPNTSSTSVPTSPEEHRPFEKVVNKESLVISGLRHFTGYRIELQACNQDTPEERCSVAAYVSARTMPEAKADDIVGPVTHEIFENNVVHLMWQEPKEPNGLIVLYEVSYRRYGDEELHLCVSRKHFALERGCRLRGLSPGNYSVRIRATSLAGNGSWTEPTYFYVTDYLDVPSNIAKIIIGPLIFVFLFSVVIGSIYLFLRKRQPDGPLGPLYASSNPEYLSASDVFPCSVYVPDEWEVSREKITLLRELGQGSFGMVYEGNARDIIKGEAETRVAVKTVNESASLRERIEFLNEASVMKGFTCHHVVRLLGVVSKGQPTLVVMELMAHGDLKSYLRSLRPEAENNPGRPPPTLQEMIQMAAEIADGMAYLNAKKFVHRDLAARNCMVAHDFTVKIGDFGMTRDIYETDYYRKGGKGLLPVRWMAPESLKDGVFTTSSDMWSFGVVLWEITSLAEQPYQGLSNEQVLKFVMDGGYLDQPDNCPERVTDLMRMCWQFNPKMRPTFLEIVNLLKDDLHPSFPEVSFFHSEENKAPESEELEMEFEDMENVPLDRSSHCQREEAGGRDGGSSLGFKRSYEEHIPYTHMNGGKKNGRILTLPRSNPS

Sequence of Mitogen-activated protein kinase 1 (Homo sapiens) (P28482 whole entry): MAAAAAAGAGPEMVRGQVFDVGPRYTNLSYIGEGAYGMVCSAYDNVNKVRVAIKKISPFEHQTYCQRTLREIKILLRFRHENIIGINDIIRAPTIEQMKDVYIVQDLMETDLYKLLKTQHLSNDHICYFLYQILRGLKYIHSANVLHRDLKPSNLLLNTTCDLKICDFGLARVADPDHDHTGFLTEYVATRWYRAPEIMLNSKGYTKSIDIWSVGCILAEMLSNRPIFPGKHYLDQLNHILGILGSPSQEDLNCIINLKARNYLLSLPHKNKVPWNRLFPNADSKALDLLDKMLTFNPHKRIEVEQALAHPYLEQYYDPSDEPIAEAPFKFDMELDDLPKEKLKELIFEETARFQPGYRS
Sequence of Casein kinase I isoform alpha (Homo sapiens) (P48729 2-337 limits assumed): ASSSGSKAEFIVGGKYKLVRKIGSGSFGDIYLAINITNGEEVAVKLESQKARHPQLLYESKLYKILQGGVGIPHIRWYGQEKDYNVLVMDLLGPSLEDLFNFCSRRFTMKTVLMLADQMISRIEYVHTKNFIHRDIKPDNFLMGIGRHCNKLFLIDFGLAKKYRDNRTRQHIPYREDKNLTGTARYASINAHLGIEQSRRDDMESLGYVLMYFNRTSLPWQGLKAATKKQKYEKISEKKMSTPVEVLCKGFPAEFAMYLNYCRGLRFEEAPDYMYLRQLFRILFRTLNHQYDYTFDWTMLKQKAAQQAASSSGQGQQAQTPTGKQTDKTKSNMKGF
Sequence of Ephrin type-A receptor 2 (Homo sapiens) (P29317 whole entry): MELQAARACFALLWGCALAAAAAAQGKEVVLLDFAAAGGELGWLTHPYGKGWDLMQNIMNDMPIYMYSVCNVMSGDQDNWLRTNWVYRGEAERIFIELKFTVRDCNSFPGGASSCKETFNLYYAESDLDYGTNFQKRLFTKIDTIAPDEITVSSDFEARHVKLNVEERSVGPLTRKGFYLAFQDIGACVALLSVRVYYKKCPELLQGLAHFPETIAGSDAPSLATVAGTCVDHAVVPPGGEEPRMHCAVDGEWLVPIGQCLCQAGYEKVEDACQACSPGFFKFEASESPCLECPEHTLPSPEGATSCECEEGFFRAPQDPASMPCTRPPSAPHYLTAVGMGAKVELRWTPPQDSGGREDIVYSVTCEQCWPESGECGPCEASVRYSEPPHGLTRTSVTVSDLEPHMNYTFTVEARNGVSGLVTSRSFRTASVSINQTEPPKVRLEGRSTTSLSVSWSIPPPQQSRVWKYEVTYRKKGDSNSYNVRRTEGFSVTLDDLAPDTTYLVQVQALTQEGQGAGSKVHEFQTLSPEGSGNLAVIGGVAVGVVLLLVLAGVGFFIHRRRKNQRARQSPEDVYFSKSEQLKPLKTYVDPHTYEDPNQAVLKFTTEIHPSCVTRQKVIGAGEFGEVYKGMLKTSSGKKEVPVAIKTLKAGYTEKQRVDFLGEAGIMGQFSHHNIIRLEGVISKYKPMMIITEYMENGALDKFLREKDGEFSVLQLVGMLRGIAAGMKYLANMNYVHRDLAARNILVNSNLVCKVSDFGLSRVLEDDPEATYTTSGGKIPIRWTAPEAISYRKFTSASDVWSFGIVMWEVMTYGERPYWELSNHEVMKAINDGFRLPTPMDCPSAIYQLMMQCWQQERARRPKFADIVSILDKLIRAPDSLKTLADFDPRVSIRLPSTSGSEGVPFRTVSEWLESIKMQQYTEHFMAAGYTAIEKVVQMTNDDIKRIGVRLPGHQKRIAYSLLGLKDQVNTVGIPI
Sequence of Proto-oncogene tyrosine-protein kinase Src (Homo sapiens) (P12931 2-536 limits assumed): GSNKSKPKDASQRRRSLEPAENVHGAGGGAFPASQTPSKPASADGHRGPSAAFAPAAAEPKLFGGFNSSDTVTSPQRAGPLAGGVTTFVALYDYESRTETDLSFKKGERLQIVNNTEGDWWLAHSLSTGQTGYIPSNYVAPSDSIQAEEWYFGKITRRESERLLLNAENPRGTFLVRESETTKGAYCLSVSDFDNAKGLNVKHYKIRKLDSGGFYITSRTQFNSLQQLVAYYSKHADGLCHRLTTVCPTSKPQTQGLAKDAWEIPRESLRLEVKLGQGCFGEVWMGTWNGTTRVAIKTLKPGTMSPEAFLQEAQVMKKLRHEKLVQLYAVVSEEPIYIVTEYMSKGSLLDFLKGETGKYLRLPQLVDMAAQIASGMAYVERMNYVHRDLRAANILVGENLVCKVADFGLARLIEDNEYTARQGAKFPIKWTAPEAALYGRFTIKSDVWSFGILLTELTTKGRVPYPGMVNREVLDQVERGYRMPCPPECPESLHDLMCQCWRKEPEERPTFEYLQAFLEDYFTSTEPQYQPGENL
Sequence of High affinity nerve growth factor receptor (P04629 33-796 limits assumed): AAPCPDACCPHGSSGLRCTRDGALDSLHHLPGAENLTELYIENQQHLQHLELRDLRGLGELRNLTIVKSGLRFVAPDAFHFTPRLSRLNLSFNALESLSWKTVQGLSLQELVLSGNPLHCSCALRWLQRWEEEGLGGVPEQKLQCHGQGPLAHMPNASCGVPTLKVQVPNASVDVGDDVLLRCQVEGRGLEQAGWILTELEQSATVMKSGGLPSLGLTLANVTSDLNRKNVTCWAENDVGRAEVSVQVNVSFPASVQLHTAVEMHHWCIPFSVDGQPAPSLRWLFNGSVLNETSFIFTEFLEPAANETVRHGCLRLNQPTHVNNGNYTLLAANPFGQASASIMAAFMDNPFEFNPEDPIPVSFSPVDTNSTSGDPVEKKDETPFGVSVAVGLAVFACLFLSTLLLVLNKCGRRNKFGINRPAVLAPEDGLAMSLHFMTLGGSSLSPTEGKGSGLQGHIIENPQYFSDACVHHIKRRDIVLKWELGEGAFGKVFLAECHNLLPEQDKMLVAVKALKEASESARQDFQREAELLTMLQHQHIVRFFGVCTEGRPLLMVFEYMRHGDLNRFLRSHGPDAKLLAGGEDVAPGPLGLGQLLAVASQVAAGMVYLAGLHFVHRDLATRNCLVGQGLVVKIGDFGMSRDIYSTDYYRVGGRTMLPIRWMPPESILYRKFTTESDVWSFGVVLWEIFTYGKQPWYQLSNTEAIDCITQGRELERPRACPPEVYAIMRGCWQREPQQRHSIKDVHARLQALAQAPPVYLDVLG
Sequence of Tyrosine-protein kinase Lck (Homo sapiens) (P06239 2-509 limits assumed): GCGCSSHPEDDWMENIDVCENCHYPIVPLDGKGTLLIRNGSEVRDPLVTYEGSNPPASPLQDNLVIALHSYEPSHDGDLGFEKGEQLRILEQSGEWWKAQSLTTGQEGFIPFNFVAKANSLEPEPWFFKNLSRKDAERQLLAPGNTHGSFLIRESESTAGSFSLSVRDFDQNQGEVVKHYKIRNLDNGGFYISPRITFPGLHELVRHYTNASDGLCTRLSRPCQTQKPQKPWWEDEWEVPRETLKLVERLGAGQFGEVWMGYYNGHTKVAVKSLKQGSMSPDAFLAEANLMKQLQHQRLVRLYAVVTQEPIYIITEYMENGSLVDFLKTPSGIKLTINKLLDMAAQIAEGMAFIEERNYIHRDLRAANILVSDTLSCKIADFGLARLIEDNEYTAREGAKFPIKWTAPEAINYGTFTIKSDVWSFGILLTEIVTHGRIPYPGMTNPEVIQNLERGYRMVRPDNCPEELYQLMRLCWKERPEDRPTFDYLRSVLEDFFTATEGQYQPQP

`CC(C)n1cc(C(=O)c2cncc(N[C@@H]3CCN(C=O)[C@@H]3c3ccc(F)cc3)n2)c2c(N)ncnc21` showed an inhibition [1] of 7%, an inhibition [2] of 74% and an inhibition [3] of -1%. The inhibition [4] was 29%, the microsomal CLint [5] was 62 µL/min/mg and the inhibition [6] was 27%. For the same compound, the inhibition [7] was 12%, the inhibition [8] was 5% and the inhibition [9] was 7%. For the same compound, the inhibition [10] was 16%, the Ki [11] was 0.89 µM and the inhibition [12] was 4%.
`CC(=O)N1CC[C@@H](Nc2cncc(C(=O)c3cn(C(C)C)c4ncnc(N)c34)n2)[C@H]1c1ccccc1` showed an inhibition [1] of 7%, an inhibition [2] of 59% and an inhibition [3] of -5%. For the same compound, the inhibition [4] was 14%, the microsomal CLint [5] was 110 µL/min/mg and the inhibition [6] was 11%. It also gave an inhibition [7] of 4%, an inhibition [8] of 3% and an inhibition [9] of 3%. For the same compound, the inhibition [10] was -2%, the Ki [11] was 3.6 µM and the inhibition [12] was 4%.
`CC(=O)N1CC[C@@H](Nc2cncc(C(=O)c3cn(C(C)C)c4ncnc(N)c34)n2)[C@H]1c1ccc(F)cc1` showed an inhibition [1] of 4%, an inhibition [2] of 63% and an inhibition [3] of 4%. The inhibition [4] was 21%, the microsomal CLint [5] was 120 µL/min/mg and the inhibition [6] was 22%. The inhibition [7] was 8%, the inhibition [8] was -4% and the inhibition [9] was 1%. For the same compound, the inhibition [10] was 6%, the Ki [11] was 10 µM and the inhibition [12] was 3%.
